Values after ≈ are worked out from the molar mass of the structure shown.

In data set [1] the target is cGMP-specific 3',5'-cyclic phosphodiesterase (Homo sapiens, UniProt O76074). Put plainly: Inhibition of human PDE5 isolated from corpus cavernosum after 30 to 60 mins by scintillation counting method.
For data set [2], the species on record is Homo sapiens. Nature of the data set: Selectivity ratio of IC50 for PDE6 to IC50 for human PDE5. The method, boiled down:
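PDE5 was prepared from human corpus cavernosum and cone PDE6 from dog retina (anion-exchange fraction). IC50s came from concentration–response curves in a scintillation proximity assay with [3H]/unlabelled cGMP (1:3) at about 1/3 Km, so IC50 = Ki. Buffer was 20 mM Tris-HCl pH 7.4, 5 mM MgCl2, 1 mg/mL BSA; 30–60 min at 30 °C, <30% turnover. Ratio = PDE6 IC50/PDE5 IC50.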

A short description of data set [3]: Lipophilicity, log D of the compound at pH 7.4. The data set is classed as physicochemical. The following applies: buffer.
Data set [4] can be described thus: Half life in human liver microsomes. It is filed as ADME, Microsome.
Data set [5] is described as follows: Apparent permeability from apical to basolateral side of human Caco2 cells at 25 uM. The data set is classed as ADME, cell-based. The following applies: Caco-2.
In another data set the test system is Caco-2. Put plainly: Efflux ratio of apparent permeability from apical to basolateral to basolateral to apical side of human Caco2 cells. It is filed as ADME, cell-based. The method, boiled down:
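Caco-2 cell monolayers; flux measured in both directions, and the efflux ratio is taken as apical→basolateral flux divided by basolateral→apical flux.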

The nature of data set [6]: Clearance in rat at 1 mg/kg, iv. The data set is classed as ADME, organism-based. Details: dose 1 mg/kg, route intravenous. The following applies: in vivo.
Data set [7] is described as follows: Volume of distribution in rat at 1 mg/kg, iv and 2 mg/kg, po. The data set is classed as ADME, organism-based. The following applies: in vivo.
Data set [8] in a line: Elimination half life in rat at 1 mg/kg, iv and 2 mg/kg, po. It is filed as ADME, organism-based. The following applies: in vivo, read-out: beta t1/2 (converted).
A short description of data set [9]: Oral bioavailability in rat at 2 mg/kg. The conditions noted are these: in vivo. It is filed as ADME, organism-based.
Data set [10] is described as follows: Clearance in dog at 0.5 mg/kg, iv. The data set is classed as ADME, organism-based, Canis lupus familiaris. Also noted: dose 0.5 mg/kg, route intravenous. The conditions noted are these: in vivo.
Data set [11] is described as follows: Volume of distribution in dog at 0.5 mg/kg, iv and 1 mg/kg, po. The data set is classed as ADME, organism-based, Canis lupus familiaris. The following applies: in vivo.
Data set [12] is described as follows: Elimination half life in dog at 0.5 mg/kg, iv and 1 mg/kg, po. It is filed as ADME, organism-based, Canis lupus familiaris. The following applies: in vivo, read-out: beta t1/2 (converted).
A short description of data set [13]: Oral bioavailability in dog at 1 mg/kg. It is filed as ADME, organism-based, Canis lupus familiaris. The conditions noted are these: in vivo.
Data set [14] is described as follows: Aqueous solubility of the compound at pH 6.7. The data set is classed as physicochemical. The following applies: buffer.
The nature of data set [15]: Aqueous solubility of the compound in 0.2 M lactate buffer at pH 4.3. The data set is classed as physicochemical.
A short description of data set [16]: Volume of distribution in human at 0.43 mg/kg, iv. It is filed as ADME, organism-based. The conditions noted are these: in vivo. Details: dose 0.43 mg/kg, route intravenous.
Data set [17] can be described thus: Elimination half life in human at 0.43 mg/kg, iv. The data set is classed as ADME, organism-based. Also noted: dose 0.43 mg/kg, route intravenous. The following applies: in vivo, read-out: beta t1/2 (converted).
Data set [18] in a line: Cmax in human at 1.43 mg/kg, po. It is filed as ADME, organism-based. Details: dose 1.43 mg/kg, route oral. The conditions noted are these: in vivo.
A short description of data set [19]: Tmax in human at 1.43 mg/kg, po. The data set is classed as ADME, organism-based. Also noted: dose 1.43 mg/kg, route oral. The following applies: in vivo.
Data set [20] deals with Homo sapiens. Nature of the data set: AUC in human at 1.43 mg/kg, po. It is filed as ADME, organism-based, Plasma. The following applies: in vivo. Details: dose 1.43 mg/kg, route oral. The method, boiled down: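 Human pharmacokinetic study. The oral arm was given at 1.43 mg/kg, and a separate intravenous arm at 0.43 mg/kg. AUC (ng h/ml) was derived from the oral dosing, alongside Cmax, Tmax and oral bioavailability.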

Data set [21] relates to Homo sapiens. Put plainly: Oral bioavailability in human at 1.43 mg/kg. It is filed as ADME, organism-based. The following applies: in vivo.

For the molecule `CCOc1ncc(S(=O)(=O)N2CCN(CC)CC2)cc1-c1nc2c(CC)n(CCN3CCOCC3)nc2c(=O)[nH]1`, in data set [1], the midpoint of inhibition, the IC50, lay at 0.86 nM. The Ratio IC50 in the data set filed under Homo sapiens [2] was found to be 184. The same molecule had a pH-dependent lipophilicity (logD) in [3] of 1.6. The same molecule had a half-life in data set [4] of 0.3 h. The Papp A→B at 25 µM in [5] came to 2.5 ×10⁻⁶ cm/s. The Ratio in the data set with Caco-2 is listed as 11.2.
Take `CCc1c2nc(-c3cc(S(=O)(=O)N4CCN(CC)CC4)cnc3OCCOC)[nH]c(=O)c2nn1C1CCC1`: in data set [1], half-maximal inhibition (IC50) was put at 1.76 nM. For the same molecule, the Ratio IC50 in the data set listed under Homo sapiens [2] was found to be 219.
The matching figures for `CCOc1ncc(S(=O)(=O)N2CCN(CC)CC2)cc1-c1nc2c(CC)n(C3CNC3)nc2c(=O)[nH]1`: 15.8 nM and 28.
For `CCCOc1ncc(S(=O)(=O)N2CCN(CC)CC2)cc1-c1nc2c(CC)n(CCOC)nc2c(=O)[nH]1`, in that order: 0.69 nM and 51.
For `CCc1c2nc(-c3cc(S(=O)(=O)N4CCN(CC)CC4)cnc3OCCOC)[nH]c(=O)c2nn1C1CCOCC1`, in that order: 1.66 nM and 241.
On to `CCOc1ncc(S(=O)(=O)N2CCN(CC)CC2)cc1-c1nc2c3n(nc2c(=O)[nH]1)CCCC3C` (single isomer, unassigned; (+)), for which the Ratio IC50 in the data set listed under Homo sapiens [2] was found to be 125.
In turn, `CCc1c2nc(-c3cc(S(=O)(=O)N4CCN(CC)CC4)cnc3OCC3CC3)[nH]c(=O)c2nn1CCN1CCOCC1` displayed an IC50 in data set [1] of 0.26 nM. Moreover, the Ratio IC50 in the data set listed under Homo sapiens [2] was found to be 153.
Take `CCOc1ncc(S(=O)(=O)N2CCN(CC)CC2)cc1-c1nc2c3n(nc2c(=O)[nH]1)CCCC3C` (single isomer, unassigned; (-)): in data set [1], the IC50 was found to be 3.7 nM.
Molecule `CCN1CCN(S(=O)(=O)c2cnc(OCCOC)c(-c3nc4c5n(nc4c(=O)[nH]3)CCCC5)c2)CC1` registered an IC50 in data set [1] of 8.5 nM. Further, in the data set filed under Homo sapiens [2], the Ratio IC50 is 392.
Molecule `CCN1CCN(S(=O)(=O)c2cnc(OCCOC)c(-c3nc4c5n(nc4c(=O)[nH]3)CCCC5C)c2)CC1` (single isomer, unassigned; (+)) displayed an IC50 in data set [1] of 2.76 nM.
In data set [1], `CCCCOc1ncc(S(=O)(=O)N2CCN(CC)CC2)cc1-c1nc2c(CC)n(C3CN(C)C3)nc2c(=O)[nH]1` registered an IC50 of 0.78 nM. In addition, the Ratio IC50 in the data set filed under Homo sapiens [2] came out at 209. This molecule yielded a logD in data set [3] of 2.8. For the same molecule, the half-life in data set [4] came out at 1.23 h. In data set [5], the Papp A→B at 25 µM was 6 ×10⁻⁶ cm/s. Further, the Ratio in the data set with Caco-2 came to 4.
With `CCOc1ncc(S(=O)(=O)N2CCN(CC)CC2)cc1-c1nc2c(CC)n(C3CN(C)C3)nc2c(=O)[nH]1`, the concentration for half-maximal inhibition (IC50) in data set [1] is 8.2 nM. Besides, the Ratio IC50 in the data set filed under Homo sapiens [2] was found to be 52.
`CCOc1ncc(S(=O)(=O)N2CCN(CC)CC2)cc1-c1nc2c(CC)n(CCOC)nc2c(=O)[nH]1` showed an IC50 in data set [1] of 1.23 nM. In data set [3], this molecule showed a logD of 2.1. Also, the half-life in data set [4] was 0.467 h; in [8], 0.95 h; in data set [12], 2.1 h; in [17], 2.6 h. Further, the Papp A→B at 25 µM in data set [5] came out at 16 ×10⁻⁶ cm/s. The clearance is 26.6 mL/min/kg in [6] and 16 mL/min/kg in [10]. Also, the results for the Vd in data set [7], in data set [11] and in [16] were 2.2 L/kg, 2.8 L/kg and 2.8 L/kg, respectively. For the same molecule, the results for the bioavailability in data set [9] and in [13] were 61% and 55%, respectively. Besides, the solubility in data set [14] is 100 mg/mL (≈ 192 mM); in data set [15], above 14 mg/mL. For the same molecule, the peak level in data set [18] (Cmax) was 205 ng/mL. Besides, in data set [19], the Tmax was determined as 1 h. Further, the AUC with Homo sapiens [20] is 95.2 ng·h/mL. The molecule further had a F in the data set with Homo sapiens [21] of 34%.
The molecule `CCc1c2nc(-c3cc(S(=O)(=O)N4CCN(CC)CC4)cnc3OCc3ccccn3)[nH]c(=O)c2nn1CCOC` registered an IC50 in data set [1] of 0.75 nM. In addition, the Ratio IC50 in the data set filed under Homo sapiens [2] amounted to 309.
`CCc1c2nc(-c3cc(S(=O)(=O)N4CCN(CC)CC4)cnc3OCCOC)[nH]c(=O)c2nn1CCOC` returned an IC50 in data set [1] of 1.53 nM. In the data set listed under Homo sapiens [2], the Ratio IC50 was found to be 306. For the same molecule, the logD in [3] was determined as 1.4. The half-life in data set [4] worked out at 1.17 h. The Papp A→B at 25 µM in data set [5] is 9 ×10⁻⁶ cm/s. Besides, in the data set on Caco-2, the Ratio is recorded as 4.2.
For the molecule `CCc1c2nc(-c3cc(S(=O)(=O)N4CCN(CC)CC4)cnc3OCC(C)C)[nH]c(=O)c2nn1CCCN(C)C`, the IC50 in data set [1] came out at 2.44 nM. The Ratio IC50 in the data set listed under Homo sapiens [2] is 404.
On to `CCc1c2nc(-c3cc(S(=O)(=O)N4CCN(CC)CC4)cnc3OCCOC)[nH]c(=O)c2nn1CC(C)C`, for which, in data set [1], half-maximal inhibition (IC50) was put at 1.04 nM. Besides, in the data set filed under Homo sapiens [2], the Ratio IC50 was 331. Moreover, the pH-dependent lipophilicity (logD) in data set [3] was 2.8. Also, in data set [4], the half-life was found to be 0.183 h. In addition, in data set [5], the Papp A→B at 25 µM was determined as 24 ×10⁻⁶ cm/s. In the data set on Caco-2, the Ratio is reported as 2.5.
Molecule `CCCCOc1ncc(S(=O)(=O)N2CCN(CC)CC2)cc1-c1nc2c(CC)n(C3CCN(S(C)(=O)=O)CC3)nc2c(=O)[nH]1` showed an IC50 in [1] of 0.31 nM. The Ratio IC50 in the data set filed under Homo sapiens [2] came to 100.
